Measured values: PMC9292215 (Clinical Pharmacology and Therapeutics, 2021)

Assays:
anandamide (AEA) = assay: Plasma anandamide; format: in vivo, human; conditions: for AEA AUC0–24: Day 1; for AEA AUC0–τ: Day 10
Summary of the method: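 In a double-blind, placebo-controlled multiple-dose part, healthy adult men and women in groups of eight (six active, two placebo) took oral test compound once daily for 10 days. They fasted at least 8 h before and 1 h after dosing. Plasma anandamide AUCs were taken on Days 1 and 10, with a Day 10/Day 1 ratio. Data are mean (CV%); tmax is median (range).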

FAAH = target: T1, FAAH (Homo sapiens, UniProt O00519); assay: Leukocyte FAAH activity in participants; format: in vivo
T1 sequence (O00519 1-579): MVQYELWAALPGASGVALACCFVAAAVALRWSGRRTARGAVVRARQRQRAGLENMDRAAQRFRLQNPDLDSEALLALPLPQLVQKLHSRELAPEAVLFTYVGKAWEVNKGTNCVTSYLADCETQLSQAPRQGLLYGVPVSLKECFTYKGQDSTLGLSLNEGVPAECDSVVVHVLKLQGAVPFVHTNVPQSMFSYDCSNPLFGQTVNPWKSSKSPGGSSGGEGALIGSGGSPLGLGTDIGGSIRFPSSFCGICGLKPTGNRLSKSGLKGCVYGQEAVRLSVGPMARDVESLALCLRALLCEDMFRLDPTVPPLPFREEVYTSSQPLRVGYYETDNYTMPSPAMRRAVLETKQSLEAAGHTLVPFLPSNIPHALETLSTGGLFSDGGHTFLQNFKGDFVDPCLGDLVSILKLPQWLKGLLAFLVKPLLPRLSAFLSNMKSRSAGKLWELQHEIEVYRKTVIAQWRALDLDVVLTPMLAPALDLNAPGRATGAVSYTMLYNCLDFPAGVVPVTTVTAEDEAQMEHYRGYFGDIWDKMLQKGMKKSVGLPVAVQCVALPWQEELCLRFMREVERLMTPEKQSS
Summary of the method: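 Healthy men and women aged 18–55 years (BMI 19–30 kg/m²) took single oral capsule doses of test compound (0.25–100 mg) or matching placebo in a double-blind design. They fasted at least 8 h before and 1 h after dosing. Leukocyte FAAH activity was followed after dosing and expressed as percent inhibition, judged by visual inspection. Values are means of six participants per group.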

CN(C(=O)n1cnc(-c2ccc[n+]([O-])c2)c1)C1CCCCC1 [BIA 10-2474, 3-(1-(cyclohexyl(methyl)carbamoyl)-1H-imidazol-4-yl)pyridine 1-oxide]
AEA Ratio (AUCD10/D1) (anandamide (AEA); 2.5 mg once daily): 1.27
AEA AUC0–24 (anandamide (AEA); 2.5 mg once daily): 42.8 (17.1) ng⋅hour/mL
AEA AUC0–τ (anandamide (AEA); 2.5 mg once daily): 54.2 (9.41) ng⋅hour/mL
AEA Ratio (AUCD10/D1) (anandamide (AEA); 5 mg once daily): 1.25
AEA AUC0–24 (anandamide (AEA); 5 mg once daily): 44.9 (23.4) ng⋅hour/mL
AEA AUC0–τ (anandamide (AEA); 5 mg once daily): 56.3 (17.7) ng⋅hour/mL
AEA Ratio (AUCD10/D1) (anandamide (AEA); 10 mg once daily): 1.16
AEA AUC0–24 (anandamide (AEA); 10 mg once daily): 52.2 (19.3) ng⋅hour/mL
AEA AUC0–τ (anandamide (AEA); 10 mg once daily): 60.8 (17.9) ng⋅hour/mL
AEA Ratio (AUCD10/D1) (anandamide (AEA); 20 mg once daily): 1.22
AEA AUC0–24 (anandamide (AEA); 20 mg once daily): 51.2 (19.6) ng⋅hour/mL
AEA AUC0–τ (anandamide (AEA); 20 mg once daily): 62.8 (21.7) ng⋅hour/mL
BIA 10-2474 plasma exposure giving relevant AEA increases (anandamide (AEA); achieved with 10 mg/day): around 1,500 ng⋅h/mL
AEA AUC0–t (anandamide (AEA); single dose 0.25 mg): 27.5 (34.1) ng⋅hour/mL
AEA AUC0–t (anandamide (AEA); single dose 1.25 mg): 68.0 (13.1) ng⋅hour/mL
AEA AUC0–t (anandamide (AEA); single dose 2.5 mg): 101 (17.2) ng⋅hour/mL
AEA AUC0–t (anandamide (AEA); single dose 5 mg): 109 (11.2) ng⋅hour/mL
AEA AUC0–t (anandamide (AEA); single dose 10 mg): 137 (8.92) ng⋅hour/mL
AEA AUC0–t (anandamide (AEA); single dose 20 mg): 149 (6.20) ng⋅hour/mL
AEA AUC0–t (anandamide (AEA); single dose 40 mg): 160 (26.42) ng⋅hour/mL
AEA AUC0–t (anandamide (AEA); single dose 100 mg): 188 (22.4) ng⋅hour/mL
increase in plasma AEA AUC compared with placebo (anandamide (AEA); single dose 100 mg): 12.5 fold
return of AEA to baseline (anandamide (AEA); single doses): > 72 hours post dose
apparent maximum FAAH inhibition (FAAH; 5 mg and above, visual inspection): > 97%
duration of FAAH inhibition by more than 90% (FAAH; doses above 2.5 mg): at least 72 hours
FAAH activity inhibited (FAAH; doses above 2.5 mg, for at least 72 hours): more than 90%
FAAH inhibition (FAAH; single dose 0.25 mg, visual inspection): more than 50%
